From ChEMBL document CHEMBL4732118, “Discovery of indazole-pyridinone derivatives as a novel class of potent and selective MNK1/2 kinase inhibitors that protecting against endotoxin-induced septic shock” (Eur J Med Chem, 2021) come the findings set out here.

≈ marks a conversion by molar mass, not a printed value.

Data set [1] can be described thus: Tmax in CD-1 mouse at 5 mg/kg, po by LC-MS analysis. The format is ADME, organism-based. As to conditions: in vivo. The essentials: (§1)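 Female CD-1 mice, 5 weeks old, 3 animals per time point. Compound dissolved in DMSO, diluted in Captisol, given p.o. at 5 mg/kg or i.v. at 2 mg/kg. Animals sacrificed at 5, 15 and 30 min and 1, 2, 4, 7 and 24 h. Plasma precipitated with cold acetonitrile and quantified by LC-MS/MS (SRM, positive H-ESI) against a blank mouse plasma calibration curve.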

The nature of data set [2]: Cmax in CD-1 mouse at 2 mg/kg, iv by LC-MS analysis. The format is ADME, organism-based. Set-up: route intravenous, dose 2 mg/kg. The following applies: in vivo. In short, it runs like this:
(§2)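 Female CD-1 mice, 5 weeks old, 3 per time point. Dosed at 10 µl/g, DMSO solution diluted in Captisol, p.o. 5 mg/kg or i.v. 2 mg/kg. Sacrifice at 5, 15, 30 min and 1, 2, 4, 7, 24 h. Plasma acetonitrile-precipitated, quantified by LC-MS/MS (C18, positive H-ESI, SRM) against a calibration curve in blank mouse plasma.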

A short description of data set [3]: Tmax in CD-1 mouse at 2 mg/kg, iv by LC-MS analysis. As to conditions: in vivo. The format is ADME, organism-based. In short, it runs like this:
as §1

A short description of data set [4]: AUC (0 to infinity) in CD-1 mouse at 5 mg/kg, po by LC-MS analysis. The following applies: in vivo. The arrangement: time infinity, route oral, dose 5 mg/kg. It counts as ADME, organism-based. The essentials: as §2
Data set [5] in a line: Kinetic solubility of compound in pH 7.4 Soerensen's buffer at 500 uM measured after […] by UV-VIS absorption spectrophotometry. The format is physicochemical. As to conditions: time 1.5 hrs, read-out: Kinetic_solubility.
Data set [6] can be described thus: AUC (0 to infinity) in CD-1 mouse at 2 mg/kg, iv by LC-MS analysis. It counts as ADME, organism-based. Set-up: route intravenous, time infinity, dose 2 mg/kg. As to conditions: in vivo. The essentials:
as §2

Data set [7] can be described thus: Kinetic solubility of compound in water at 500 uM measured after […] by UV-VIS absorption spectrophotometry. The format is physicochemical. The following applies: time 1.5 hrs, read-out: Kinetic_solubility.
A short description of data set [8]: AUC (0 to t) in CD-1 mouse at 5 mg/kg, po by LC-MS analysis. It counts as ADME, organism-based. The arrangement: dose 5 mg/kg. The following applies: in vivo. The essentials: as §2
Data set [9] can be described thus: Oral bioavailability in CD-1 mouse at 5 mg/kg by LC-MS analysis. The following applies: in vivo. The format is ADME, organism-based. The essentials:
as §1

Data set [10] in a line: Cmax in CD-1 mouse at 5 mg/kg, po by LC-MS analysis. The format is ADME, organism-based. The arrangement: route oral, dose 5 mg/kg. As to conditions: in vivo. In short, it runs like this: as §2
The nature of data set [11]: AUC (0 to t) in CD-1 mouse at 2 mg/kg, iv by LC-MS analysis. It counts as ADME, organism-based. The arrangement: dose 2 mg/kg. The following applies: in vivo. In short, it runs like this:
as §2

With `Nc1n[nH]c2cc(-c3ccc(=O)n(Cc4ccccc4F)c3)ccc12`, the Tmax (commonly the time at which the peak concentration occurs) in [1] was 15 min; in [3] it was 4.8 min. In addition, the peak concentration (Cmax) (commonly the highest concentration seen after dosing) worked out at 1670 ng/mL in [2] and 335 ng/mL in [10]. Moreover, the AUC – broadly, concentration integrated over time – was found to be 674 ng·h/mL in [4] and 677 ng·h/mL in data set [6]. The solubility kinetic at […], 500 µM in [5] is 466 µM (≈ 156 µg/mL); in data set [7] it was above 500 µM. Further, the AUCt worked out at 517 ng·h/mL in data set [8] and 629 ng·h/mL in data set [11]. Moreover, the bioavailability (as a rule, the share of a dose that reaches the circulation, judged against a reference dose that is usually intravenous) in [9] is 33%.
`Nc1n[nH]c2cc(-c3ccc(=O)n(Cc4cccc(Cl)c4)c3)ccc12`: the time to peak (Tmax) in data set [1] was found to be 15 min; in [3], 4.8 min. Moreover, the Cmax in [2] came to 1490 ng/mL; in [10] it was 1050 ng/mL. Also, the area under the curve (AUC) came to 2410 ng·h/mL in data set [4] and 855 ng·h/mL in [6]. The solubility kinetic at […], 500 µM in data set [5] came to 172 µM (≈ 60.3 µg/mL); in data set [7] it was 275 µM (≈ 96.5 µg/mL). For the same molecule, the results for the AUCt in data set [8] and in data set [11] were 2150 ng·h/mL and 834 ng·h/mL, respectively. The molecule also came in with a bioavailability in data set [9] of 100%.
